Reference: ChEMBL document CHEMBL4627260, “Optimisation of estrogen receptor subtype-selectivity of a 4-Aryl-4H-chromene scaffold previously identified by virtual screening” (Bioorg Med Chem, 2020)

Assays:
MCF7 [1] = test: Antiproliferative activity against human MCF7 cells assessed as inhibition of cell viability after 72 hrs by MTT assay; assay type: functional, cell-based; settings: MCF7, 72 h
Summary of the method: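 MCF-7 cells grown in Eagle's MEM with 10% fetal calf serum, 2 mM L-glutamine, penicillin/streptomycin and 1% non-essential amino acids. Seeded at 2.5×10^4 cells/mL, 24 h at 37 °C, 5% CO2. Dosed from ethanol stocks at 1 nM–100 μM final (vehicle 1% v/v ethanol), 72 h. MTT 1 mg/mL for 2 h in dark, DMSO solubilisation, absorbance 595 nm. Viability relative to vehicle; mean ± S.E.M., at least two experiments in triplicate.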

Estrogen receptor = molecular target: T1, Estrogen receptor (Homo sapiens, UniProt P03372); test: Displacement of fluorescent estrogen ligand from recombinant human full length untagged ERalpha expressed in baculovirus infected insect cells incubated in dark for 2 hrs by Beacon single-tube fluorescent polarization assay
T1 sequence (P03372 whole entry): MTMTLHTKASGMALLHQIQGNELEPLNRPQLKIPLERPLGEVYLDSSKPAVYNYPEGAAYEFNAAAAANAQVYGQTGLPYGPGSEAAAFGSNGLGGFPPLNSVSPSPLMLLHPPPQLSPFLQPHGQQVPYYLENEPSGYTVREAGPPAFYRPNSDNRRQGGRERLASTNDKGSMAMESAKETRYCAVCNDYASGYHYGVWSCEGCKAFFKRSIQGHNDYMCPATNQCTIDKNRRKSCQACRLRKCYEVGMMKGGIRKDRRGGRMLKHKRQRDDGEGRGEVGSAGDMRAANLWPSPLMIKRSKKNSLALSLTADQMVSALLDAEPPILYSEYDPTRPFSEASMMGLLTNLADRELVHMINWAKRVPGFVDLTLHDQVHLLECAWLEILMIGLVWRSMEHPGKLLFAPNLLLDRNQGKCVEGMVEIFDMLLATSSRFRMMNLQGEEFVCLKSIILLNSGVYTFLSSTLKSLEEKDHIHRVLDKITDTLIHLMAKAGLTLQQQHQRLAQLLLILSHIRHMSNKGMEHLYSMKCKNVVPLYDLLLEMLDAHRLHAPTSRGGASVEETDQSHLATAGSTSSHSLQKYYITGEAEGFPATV

Estrogen receptor beta = Estrogen receptor beta (Homo sapiens, UniProt Q92731); test: Displacement of fluorescent estrogen ligand from recombinant human full length untagged ERbeta expressed in baculovirus infected insect cells incubated in dark for 2 hrs by Beacon single-tube fluorescent polarization assay
Estrogen receptor beta, sequence (Q92731 whole entry): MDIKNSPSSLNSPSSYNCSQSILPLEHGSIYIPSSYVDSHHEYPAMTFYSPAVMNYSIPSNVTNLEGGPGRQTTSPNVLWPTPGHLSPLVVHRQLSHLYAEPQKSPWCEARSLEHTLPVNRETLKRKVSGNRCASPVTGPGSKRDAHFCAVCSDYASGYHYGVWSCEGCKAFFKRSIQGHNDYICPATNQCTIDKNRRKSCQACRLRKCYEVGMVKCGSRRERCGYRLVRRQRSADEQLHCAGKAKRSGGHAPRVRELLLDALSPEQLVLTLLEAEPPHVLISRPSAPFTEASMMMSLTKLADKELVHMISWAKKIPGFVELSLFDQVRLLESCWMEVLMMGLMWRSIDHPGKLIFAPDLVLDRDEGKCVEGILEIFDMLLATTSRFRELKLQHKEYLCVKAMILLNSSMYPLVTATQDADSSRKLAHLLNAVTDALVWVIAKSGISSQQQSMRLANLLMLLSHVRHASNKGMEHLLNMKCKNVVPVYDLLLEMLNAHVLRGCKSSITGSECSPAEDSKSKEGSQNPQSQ

MCF7 [2] = test: Toxicity in human MCF7 cells assessed as cell death at 10 uM incubated for 72 hrs by LDH assay relative to control; assay type: cell-based; settings: mcf7, 72 h
Summary of the method: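 LDH release assay (CytoTox 96). MCF-7 cells seeded at 1×10^4 cells/well for 24 h, dosed with ethanol vehicle (1% v/v) and incubated 72 h. Medium mixed with substrate for 20 min at room temperature in dark, stopped, absorbance read at 490 nm. Lysis is percent of a lysis-solution control (100% lysis, 45 min); three experiments in triplicate, mean ± SEM.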

[3] = Chemical stability of the compound in pH 7.4 phosphate buffer assessed as half life by HPLC method; assay type: physicochemical
Summary of the method: (§1)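 Stock of 5 mg compound in 10 mL mobile phase; 30 μL diluted into 1 mL phosphate buffer (pH 4, 7.4 or 9, British Pharmacopoeia). Injected immediately and sampled at 0, 5, 30, 60, 90, 120 min and 21 h. HPLC with UV detection at 254 nm, acetonitrile:water 80:20 mobile phase, 1 mL/min over 10 min.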

[4] = Chemical stability of the compound in phosphate buffer at pH 4 assessed as compound remaining after 30 mins by HPLC method; assay type: physicochemical; settings: read-out: Stability; summary of the method: as §1
[5] = Stability in human plasma assessed as half life by HPLC method; assay type: ADME, cell-free
Summary of the method: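 Human blood plasma (2.0 mL) mixed with PBS containing 10% DMSO (1.6 mL) and pre-warmed to 37 °C. Compound added as 400 μL of a 1.0 mg/mL stock. Aliquots of 100 μL quenched in 900 μL acetonitrile, centrifuged and filtered. Sampled every 15 min for 1 h, then hourly to 3 h, plus 24 h. C18 reverse-phase HPLC at 25 °C, H2O:ACN:MeOH mobile phase, 1.0 mL/min.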

[6] = Chemical stability of the compound in pH 9 phosphate buffer assessed as half life by HPLC method; assay type: physicochemical; summary of the method: as §1

Row | IC50 (MCF7 [1]) [µM] | IC50 (Estrogen receptor) [µM] | IC50 (Estrogen receptor beta) [µM] | half-life [3] [h] | remaining at 0.5 h [4] [%] | half-life [5] [h] | half-life [6] [h] | SMILES | Activity (MCF7 [2]) [%]
1 | > 100 | 2.36 | 0.61 | – | – | – | – | CCOC(=O)C1=C(N)Oc2cc(O)ccc2C1c1ccccc1 (configuration not stated) | –
2 | > 100 | – | – | – | – | – | – | CCOC(=O)C1=C(N)Oc2cc(O)ccc2C1c1ccc(OC)c(OC)c1 (configuration not stated) | –
3 | > 100 | > 10 | 8.39 | – | – | – | – | N#CC1=C(N)Oc2cc(O)ccc2C1c1ccccc1 (configuration not stated) | –
4 | 23.2 | 1.47 | 10.4 | – | – | – | – | N#CC1=C(N)Oc2cc(O)ccc2C1c1ccc(OCCN2CCCCC2)cc1 (configuration not stated) | –
5 | 10.8 | 3.3 | 1.59 | – | – | – | – | COC(=O)C1=C(N)Oc2cc(O)ccc2C1c1ccccc1 (configuration not stated) | –
6 | 4.5 | 40.3 | > 100 | – | – | – | – | CCOC(=O)C1=C(N)Oc2cc(O)ccc2C1c1ccc(OCc2ccccc2)cc1 (configuration not stated) | –
7 | > 50 | 0.89 | > 10 | – | – | – | – | N#CC1=C(N)Oc2cc(O)ccc2C1c1ccc(OCCN2CCCC2)cc1 (configuration not stated) | –
8 | 19.6 | 0.02 | 0.35 | – | – | – | – | COC(=O)C1=C(N)Oc2cc(O)ccc2C1c1ccc(OCCN2CCCC2)cc1 (configuration not stated) | 0
9 | 31.8 | 0.03 | 2.35 | > 24 | 32 | > 24 | > 24 | CCCCOC(=O)C1=C(N)Oc2cc(O)ccc2C1c1ccc(OCCN2CCCCC2)cc1 (configuration not stated) | –
10 | > 100 | – | – | – | – | – | – | CCOC(=O)C1=C(N)Oc2cc(O)ccc2C1c1ccc(O)cc1 (configuration not stated) | –
11 | > 100 | 109 | 0.63 | – | – | – | – | COC(=O)C1=C(N)Oc2cc(O)ccc2C1c1ccc(OCCN2CCOCC2)cc1 (configuration not stated) | –
12 | 2.65 | 0.09 | 0.37 | – | – | – | – | CC(C)(C)OC(=O)C1=C(N)Oc2cc(O)ccc2C1c1ccc(OCCN2CCCCC2)cc1 (configuration not stated) | –
13 | 18.8 | 0.22 | 2.44 | – | – | – | – | CCOC(=O)C1=C(N)Oc2cc(O)ccc2C1c1ccc(OCCN2CCOCC2)cc1 (configuration not stated) | 0
14 | > 100 | – | – | – | – | – | – | CCOC(=O)C1=C(N)Oc2cc(O)ccc2C1c1ccc(OCC)cc1 (configuration not stated) | –
15 | 27.3 | 1.41 | 3.1 | – | – | – | – | CCOC(=O)C1=C(N)Oc2cc(O)ccc2C1c1ccc(OCCN2CCCC2)cc1 (configuration not stated) | 0
16 | 8.75 | 0.02 | 0.06 | > 24 | 27 | > 24 | > 24 | CCOC(=O)C1=C(N)Oc2cc(O)ccc2C1c1ccc(OCCN2CCCCC2)cc1 (configuration not stated) | 0
17 | 35.3 | 14 | > 50 | – | – | – | – | N#CC1=C(N)Oc2cc(O)ccc2C1c1ccc(OCCN2CCOCC2)cc1 (configuration not stated) | 0
18 | 7.73 | 0.02 | 6.55 | – | – | – | – | CCCCOC(=O)C1=C(N)Oc2cc(O)ccc2C1c1ccc(OCCN2CCCC2)cc1 (configuration not stated) | –
19 | 16.2 | 0.05 | 0.22 | – | – | – | – | COC(=O)C1=C(N)Oc2cc(O)ccc2C1c1ccc(OCCN2CCCCC2)cc1 (configuration not stated) | 0
20 | > 100 | 0.79 | 10 | – | – | – | – | COC(=O)C1=C(N)Oc2cc(O)ccc2C1c1ccc(O)cc1 (configuration not stated) | –
21 | 10 | 0.01 | 0.67 | – | – | – | – | CC(C)(C)OC(=O)C1=C(N)Oc2cc(O)ccc2C1c1ccc(OCCN2CCCC2)cc1 (configuration not stated) | –
22 | – | – | – | – | – | – | – | CC/C(=C(\c1ccccc1)c1ccc(OCCN(C)C)cc1)c1ccccc1 [TAMOXIFEN] | 13.4
